Data: ChEMBL document CHEMBL5058577, “EUbOPEN Chemogenomics Library 2 (Multiplex)” (2022)

Test system: Fibroblast
Experiment: Multiplex assay against human fibroblast
Assay type: toxicity, cell-based
In short: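 Compound was added to live cells that had been stained at seeding with Hoechst33342, BioTracker Green Microtubule Cytoskeleton Dye, MitoTracker Red and Annexin V Alexa Fluor 680, and imaging followed on a CQ1 microscope at 37°C and 5% CO2. CellPathfinder machine-learning gating divided cells into Hoechst high-intensity objects or normal cells, normal cells into healthy, pyknosed or fragmented nuclei, and pyknosed cells into mitotic or apoptotic. Tubulin, mitochondrial-mass and membrane-permeability phenotypes are per cents of healthy-nucleus cells.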

[1] = 12 h, 1 µM, compound concentration 1 uM, replicate 1
[2] = 12 h, 1 µM, compound concentration 1 uM, replicate 2
[3] = 12 h, 10 µM, compound concentration 10 uM, replicate 1
[4] = 12 h, 10 µM, compound concentration 10 uM, replicate 2
[5] = 24 h, 1 µM, compound concentration 1 uM, replicate 1
[6] = 24 h, 1 µM, compound concentration 1 uM, replicate 2
[7] = 24 h, 10 µM, compound concentration 10 uM, replicate 1
[8] = 24 h, 10 µM, compound concentration 10 uM, replicate 2
[9] = 48 h, 1 µM, compound concentration 1 uM, replicate 1
[10] = 48 h, 1 µM, compound concentration 1 uM, replicate 2
[11] = 48 h, 10 µM, compound concentration 10 uM, replicate 1
[12] = 48 h, 10 µM, compound concentration 10 uM, replicate 2

CN1CCN2c3ncccc3Cc3ccccc3C2C1 (stereo not given) [MIRTAZAPINE]
Population Apoptotic (%) [1]: 44%
Population Fragmented Nuclei (%) [1]: 10%
Population Healthy Nuclei (%) [1]: 77%
Population Hoechst High Intensity Objects (%) [1]: 3%
Population Membrane Permeable-Phenotype (%) [1]: 0%
Population Mitochondria Different-Phenotype (%) [1]: 6%
Population Mitotic Cells (%) [1]: 56%
Population Normal (%) [1]: 96%
Population Pyknosed Nuclei (%) [1]: 12%
Population Tubulin-Different-Phenotype (%) [1]: 24%
Total Cell Count [1]: 213
Population Apoptotic (%) [2]: 33%
Population Fragmented Nuclei (%) [2]: 24%
Population Healthy Nuclei (%) [2]: 47%
Population Membrane Permeable-Phenotype (%) [2]: 4%
Population Mitochondria Different-Phenotype (%) [2]: 5%
Population Mitotic Cells (%) [2]: 66%
Population Pyknosed Nuclei (%) [2]: 27%
Population Tubulin-Different-Phenotype (%) [2]: 45%
Total Cell Count [2]: 156
Population Apoptotic (%) [3]: 44%
Population Fragmented Nuclei (%) [3]: 19%
Population Healthy Nuclei (%) [3]: 69%
Population Hoechst High Intensity Objects (%) [3]: 1%
Population Membrane Permeable-Phenotype (%) [3]: 0%
Population Mitochondria Different-Phenotype (%) [3]: 8%
Population Mitotic Cells (%) [3]: 55%
Population Normal (%) [3]: 98%
Population Pyknosed Nuclei (%) [3]: 10%
Population Tubulin-Different-Phenotype (%) [3]: 30%
Total Cell Count [3]: 168
Population Apoptotic (%) [4]: 28%
Population Fragmented Nuclei (%) [4]: 27%
Population Healthy Nuclei (%) [4]: 40%
Population Hoechst High Intensity Objects (%) [4]: 6%
Population Membrane Permeable-Phenotype (%) [4]: 16%
Population Mitochondria Different-Phenotype (%) [4]: 7%
Population Mitotic Cells (%) [4]: 71%
Population Normal (%) [4]: 93%
Population Pyknosed Nuclei (%) [4]: 32%
Population Tubulin-Different-Phenotype (%) [4]: 60%
Total Cell Count [4]: 140
Population Apoptotic (%) [5]: 47%
Population Fragmented Nuclei (%) [5]: 7%
Population Healthy Nuclei (%) [5]: 82%
Population Hoechst High Intensity Objects (%) [5]: 5%
Population Membrane Permeable-Phenotype (%) [5]: 0%
Population Mitochondria Different-Phenotype (%) [5]: 5%
Population Mitotic Cells (%) [5]: 52%
Population Normal (%) [5]: 94%
Population Pyknosed Nuclei (%) [5]: 10%
Population Tubulin-Different-Phenotype (%) [5]: 31%
Total Cell Count [5]: 201
Population Apoptotic (%) [6]: 48%
Population Fragmented Nuclei (%) [6]: 26%
Population Healthy Nuclei (%) [6]: 50%
Population Hoechst High Intensity Objects (%) [6]: 0%
Population Membrane Permeable-Phenotype (%) [6]: 10%
Population Mitochondria Different-Phenotype (%) [6]: 10%
Population Mitotic Cells (%) [6]: 51%
Population Normal (%) [6]: 99%
Population Pyknosed Nuclei (%) [6]: 23%
Population Tubulin-Different-Phenotype (%) [6]: 36%
Total Cell Count [6]: 153
Population Apoptotic (%) [7]: 50%
Population Fragmented Nuclei (%) [7]: 19%
Population Healthy Nuclei (%) [7]: 72%
Population Hoechst High Intensity Objects (%) [7]: 4%
Population Membrane Permeable-Phenotype (%) [7]: 0%
Population Mitochondria Different-Phenotype (%) [7]: 9%
Population Mitotic Cells (%) [7]: 50%
Population Normal (%) [7]: 95%
Population Pyknosed Nuclei (%) [7]: 7%
Population Tubulin-Different-Phenotype (%) [7]: 30%
Total Cell Count [7]: 186
Population Apoptotic (%) [8]: 46%
Population Fragmented Nuclei (%) [8]: 29%
Population Healthy Nuclei (%) [8]: 46%
Population Hoechst High Intensity Objects (%) [8]: 5%
Population Membrane Permeable-Phenotype (%) [8]: 15%
Population Mitochondria Different-Phenotype (%) [8]: 1%
Population Mitotic Cells (%) [8]: 53%
Population Normal (%) [8]: 94%
Population Pyknosed Nuclei (%) [8]: 23%
Population Tubulin-Different-Phenotype (%) [8]: 68%
Total Cell Count [8]: 136
Population Apoptotic (%) [9]: 60%
Population Fragmented Nuclei (%) [9]: 15%
Population Healthy Nuclei (%) [9]: 73%
Population Hoechst High Intensity Objects (%) [9]: 7%
Population Membrane Permeable-Phenotype (%) [9]: 0%
Population Mitochondria Different-Phenotype (%) [9]: 4%
Population Mitotic Cells (%) [9]: 39%
Population Normal (%) [9]: 92%
Population Pyknosed Nuclei (%) [9]: 11%
Population Tubulin-Different-Phenotype (%) [9]: 31%
Total Cell Count [9]: 213
Population Apoptotic (%) [10]: 50%
Population Fragmented Nuclei (%) [10]: 36%
Population Healthy Nuclei (%) [10]: 45%
Population Hoechst High Intensity Objects (%) [10]: 2%
Population Membrane Permeable-Phenotype (%) [10]: 11%
Population Mitochondria Different-Phenotype (%) [10]: 12%
Population Mitotic Cells (%) [10]: 50%
Population Normal (%) [10]: 97%
Population Pyknosed Nuclei (%) [10]: 17%
Population Tubulin-Different-Phenotype (%) [10]: 56%
Total Cell Count [10]: 161
Population Apoptotic (%) [11]: 66%
Population Fragmented Nuclei (%) [11]: 17%
Population Healthy Nuclei (%) [11]: 73%
Population Hoechst High Intensity Objects (%) [11]: 5%
Population Membrane Permeable-Phenotype (%) [11]: 0%
Population Mitochondria Different-Phenotype (%) [11]: 9%
Population Mitotic Cells (%) [11]: 33%
Population Normal (%) [11]: 94%
Population Pyknosed Nuclei (%) [11]: 9%
Population Tubulin-Different-Phenotype (%) [11]: 36%
Total Cell Count [11]: 176
Population Apoptotic (%) [12]: 33%
Population Fragmented Nuclei (%) [12]: 46%
Population Healthy Nuclei (%) [12]: 41%
Population Hoechst High Intensity Objects (%) [12]: 2%
Population Membrane Permeable-Phenotype (%) [12]: 8%
Population Mitochondria Different-Phenotype (%) [12]: 2%
Population Mitotic Cells (%) [12]: 66%
Population Normal (%) [12]: 97%
Population Pyknosed Nuclei (%) [12]: 12%
Population Tubulin-Different-Phenotype (%) [12]: 60%
Total Cell Count [12]: 120

CCNC1(C(N)=O)CCN(c2ncnc3c2nc(-c2ccccc2Cl)n3-c2ccc(Cl)cc2)CC1 [OTENABANT]
Population Apoptotic (%) [1]: 26%
Population Fragmented Nuclei (%) [1]: 19%
Population Healthy Nuclei (%) [1]: 63%
Population Hoechst High Intensity Objects (%) [1]: 6%
Population Membrane Permeable-Phenotype (%) [1]: 1%
Population Mitochondria Different-Phenotype (%) [1]: 7%
Population Mitotic Cells (%) [1]: 73%
Population Normal (%) [1]: 93%
Population Pyknosed Nuclei (%) [1]: 17%
Population Tubulin-Different-Phenotype (%) [1]: 44%
Total Cell Count [1]: 161
Population Apoptotic (%) [2]: 37%
Population Fragmented Nuclei (%) [2]: 25%
Population Healthy Nuclei (%) [2]: 48%
Population Hoechst High Intensity Objects (%) [2]: 2%
Population Membrane Permeable-Phenotype (%) [2]: 6%
Population Mitochondria Different-Phenotype (%) [2]: 10%
Population Mitotic Cells (%) [2]: 62%
Population Normal (%) [2]: 97%
Population Pyknosed Nuclei (%) [2]: 26%
Population Tubulin-Different-Phenotype (%) [2]: 50%
Total Cell Count [2]: 156
Population Apoptotic (%) [3]: 57%
Population Fragmented Nuclei (%) [3]: 22%
Population Healthy Nuclei (%) [3]: 64%
Population Hoechst High Intensity Objects (%) [3]: 4%
Population Membrane Permeable-Phenotype (%) [3]: 0%
Population Mitochondria Different-Phenotype (%) [3]: 16%
Population Mitotic Cells (%) [3]: 42%
Population Normal (%) [3]: 95%
Population Pyknosed Nuclei (%) [3]: 12%
Population Tubulin-Different-Phenotype (%) [3]: 90%
Total Cell Count [3]: 170
Population Apoptotic (%) [4]: 40%
Population Fragmented Nuclei (%) [4]: 30%
Population Healthy Nuclei (%) [4]: 48%
Population Hoechst High Intensity Objects (%) [4]: 3%
Population Membrane Permeable-Phenotype (%) [4]: 12%
Population Mitochondria Different-Phenotype (%) [4]: 18%
Population Mitotic Cells (%) [4]: 59%
Population Normal (%) [4]: 96%
Population Pyknosed Nuclei (%) [4]: 21%
Population Tubulin-Different-Phenotype (%) [4]: 87%
Total Cell Count [4]: 216
Population Apoptotic (%) [5]: 26%
Population Fragmented Nuclei (%) [5]: 17%
Population Healthy Nuclei (%) [5]: 66%
Population Hoechst High Intensity Objects (%) [5]: 4%
Population Membrane Permeable-Phenotype (%) [5]: 0%
Population Mitochondria Different-Phenotype (%) [5]: 8%
Population Mitotic Cells (%) [5]: 73%
Population Normal (%) [5]: 95%
Population Pyknosed Nuclei (%) [5]: 15%
Population Tubulin-Different-Phenotype (%) [5]: 44%
Total Cell Count [5]: 154
Population Apoptotic (%) [6]: 34%
Population Fragmented Nuclei (%) [6]: 27%
Population Healthy Nuclei (%) [6]: 43%
Population Hoechst High Intensity Objects (%) [6]: 5%
Population Membrane Permeable-Phenotype (%) [6]: 9%
Population Mitochondria Different-Phenotype (%) [6]: 14%
Population Mitotic Cells (%) [6]: 65%
Population Normal (%) [6]: 94%
Population Pyknosed Nuclei (%) [6]: 29%
Population Tubulin-Different-Phenotype (%) [6]: 57%
Total Cell Count [6]: 155
Population Apoptotic (%) [7]: 54%
Population Fragmented Nuclei (%) [7]: 22%
Population Healthy Nuclei (%) [7]: 64%
Population Hoechst High Intensity Objects (%) [7]: 2%
Population Membrane Permeable-Phenotype (%) [7]: 0%
Population Mitochondria Different-Phenotype (%) [7]: 37%
Population Mitotic Cells (%) [7]: 45%
Population Normal (%) [7]: 97%
Population Pyknosed Nuclei (%) [7]: 12%
Population Tubulin-Different-Phenotype (%) [7]: 96%
Total Cell Count [7]: 174
Population Fragmented Nuclei (%) [8]: 37%
Population Healthy Nuclei (%) [8]: 48%
Population Hoechst High Intensity Objects (%) [8]: 5%
Population Membrane Permeable-Phenotype (%) [8]: 7%
Population Mitochondria Different-Phenotype (%) [8]: 30%
Population Normal (%) [8]: 94%
Population Pyknosed Nuclei (%) [8]: 13%
Population Tubulin-Different-Phenotype (%) [8]: 88%
Total Cell Count [8]: 235
Population Apoptotic (%) [9]: 68%
Population Fragmented Nuclei (%) [9]: 18%
Population Healthy Nuclei (%) [9]: 69%
Population Hoechst High Intensity Objects (%) [9]: 8%
Population Membrane Permeable-Phenotype (%) [9]: 0%
Population Mitochondria Different-Phenotype (%) [9]: 3%
Population Mitotic Cells (%) [9]: 31%
Population Normal (%) [9]: 91%
Population Pyknosed Nuclei (%) [9]: 12%
Population Tubulin-Different-Phenotype (%) [9]: 41%
Total Cell Count [9]: 167
Population Apoptotic (%) [10]: 59%
Population Fragmented Nuclei (%) [10]: 33%
Population Healthy Nuclei (%) [10]: 42%
Population Hoechst High Intensity Objects (%) [10]: 5%
Population Membrane Permeable-Phenotype (%) [10]: 13%
Population Mitochondria Different-Phenotype (%) [10]: 18%
Population Mitotic Cells (%) [10]: 40%
Population Normal (%) [10]: 94%
Population Pyknosed Nuclei (%) [10]: 23%
Population Tubulin-Different-Phenotype (%) [10]: 72%
Total Cell Count [10]: 143
Population Apoptotic (%) [11]: 78%
Population Fragmented Nuclei (%) [11]: 30%
Population Healthy Nuclei (%) [11]: 61%
Population Hoechst High Intensity Objects (%) [11]: 8%
Population Membrane Permeable-Phenotype (%) [11]: 0%
Population Mitochondria Different-Phenotype (%) [11]: 49%
Population Mitotic Cells (%) [11]: 21%
Population Normal (%) [11]: 91%
Population Pyknosed Nuclei (%) [11]: 8%
Population Tubulin-Different-Phenotype (%) [11]: 92%
Total Cell Count [11]: 187
Population Apoptotic (%) [12]: 61%
Population Fragmented Nuclei (%) [12]: 46%
Population Healthy Nuclei (%) [12]: 47%
Population Hoechst High Intensity Objects (%) [12]: 2%
Population Membrane Permeable-Phenotype (%) [12]: 7%
Population Mitochondria Different-Phenotype (%) [12]: 26%
Population Mitotic Cells (%) [12]: 38%
Population Normal (%) [12]: 97%
Population Pyknosed Nuclei (%) [12]: 6%
Population Tubulin-Different-Phenotype (%) [12]: 89%
Total Cell Count [12]: 299
